Source: PubChem BioAssay (Broad Institute)
Only some compounds are listed: those with a hit (about 1.7% of all), similar ones and a draw of the others.
CSC inhib: blocks cancer stem cells. cancer stem cell-like cells viability, luminescence. inhibition, % at 7.5 µM. 1.1% of 300,000 active. AID 2717; in the data active means inhibition above about 75%; tested in HMLE shEcad cells
PglD inh: blocks C. jejuni PglD acetyltransferase activity; 0.098% of 360,000 active; inhibition, % at 12.5 µM; purified PglD enzyme, DTNB colorimetric CoA detection; in the data active means inhibition above about 16%, passing the limit was not always enough
SKKanGAS inh: blocks kanamycin growth of S. pyogenes SKKanGAS strain; BacTiter-Glo, 6 h; inhibition, % at 7.5 µM; 1.3% of 300,000 active; AID 1662;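 active means mean replicate score, as percent of positive control median, at least 50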;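 further: strain carries kanamycin resistance gene driven by streptokinase promoter and grows in 40 µg/ml kanamycin; loss of luminescence reflects streptokinase promoter inhibition or plain growth inhibition; 0% = median of DMSO wells and 100% = positive control at its reference dose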
Rtt109 HAT inh: C. albicans Rtt109 histone acetyltransferase inhibition; Q5AAJ8; purified Rtt109/Vps75, ThioGlo CoA-SH fluorescence, 4 h; inhibition, % at 34.9 µM; 0.16% of 330,000 active; AID 540336;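 active means inhibition of at least 50% in every replicate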
Target sequence (Q5AAJ8 whole entry, looked up): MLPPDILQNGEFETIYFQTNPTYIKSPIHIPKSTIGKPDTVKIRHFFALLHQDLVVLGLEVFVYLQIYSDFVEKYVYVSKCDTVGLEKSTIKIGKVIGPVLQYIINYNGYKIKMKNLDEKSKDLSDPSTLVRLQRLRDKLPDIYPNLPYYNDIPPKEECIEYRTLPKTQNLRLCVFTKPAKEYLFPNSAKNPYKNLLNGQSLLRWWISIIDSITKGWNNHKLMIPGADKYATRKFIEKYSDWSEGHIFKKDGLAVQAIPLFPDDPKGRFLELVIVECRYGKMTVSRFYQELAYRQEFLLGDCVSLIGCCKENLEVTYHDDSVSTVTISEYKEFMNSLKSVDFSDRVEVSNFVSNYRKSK
PfHsp90 set2: inhibits growth of yeast expressing Plasmodium falciparum Hsp90 | S. cerevisiae expressing PfHsp90, BacTiter-Glo ATP, 48 h; yeast lacking PDR1 and PDR3 efflux regulators | inhibition, % at 9.4 µM | 0.32% of 310,000 active;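 active means every replicate shows inhibition above about 80%, whatever the replicate mean, limit read from the data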;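 further: 0% = DMSO neutral controls and 100% = 20 µM radicicol positive controls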
FN deposit inh: fibronectin deposition inhibition; AH1F fibroblasts, Alexa488-fibronectin deposition fluorescence, overnight; inhibition, % at 12.6 µM; 0.086% of 350,000 active;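 active means mean inhibition across replicates of 30% or more, regardless of how many single replicates reach that level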;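 further: positive control wells lacked labelled fibronectin entirely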
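Material – AH1F fibroblast monolayer, labelled fibronectin deposition · Reagent – labelled fibronectin 24 nM · Timing – 1 h adhesion, overnight exposure · Measured by – fluorescence at 485 nm excitation, 525 nm emission · Read-out – inhibition of fibronectin deposition signal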
Active calls of the source: *; ? = inconclusive; / = no result given.

SMILES	CSC inhib	PglD inh	SKKanGAS inh	Rtt109 HAT inh	PfHsp90 set2	FN deposit inh
CCC(=O)Nc1ccc2c(c1)C(=O)N(C)C[C@@H](OC)[C@H](C)CN(C(=O)c1cccnc1)[C@@H](C)CO2	/	0.1	/	/	/	6.3
C[C@H](CO)N1C[C@H](C)[C@@H](CN(C)C(=O)Nc2ccc(C(F)(F)F)cc2)OCCCC[C@H](C)Oc2ccc(NC(=O)Nc3ccc4c(c3)OCO4)cc2C1=O	/	-0.6	/	/	/	-6.1
CC(=O)NS(=O)(=O)c1ccc(N=c2ssc3c2-c2ccc(C)cc2NC3(C)C)cc1	43.5	/	81.8*	-1.2	12.1	7.7
C[C@@H]1CN([C@H](C)CO)C(=O)c2cc(C#CC3(O)CCCC3)cnc2O[C@@H]1CN(C)C(=O)Cc1cccnc1	/	/	/	/	/	-3.7
O=C(O)c1cccc2c(-c3ccccc3)c(-c3ccccc3)[nH]c12	40.8	-0.3	58.5*	-3.7	-1.9	5.3
CNC[C@@H]1OCCCC[C@@H](C)Oc2ccc(NC(=O)Cc3ccccc3)cc2C(=O)N([C@H](C)CO)C[C@@H]1C	/	1.4	/	/	/	/
O=C(/C(N=Nc1cccc([N+](=O)[O-])c1)=C(/O)c1ccc(Br)cc1)C(F)(F)F	99.0*	4.2	83.7*	/	/	/
CSCC[C@H](NC(=O)c1nn(C)c(=O)c2ccccc12)c1nc2ccccc2[nH]1	-0.4	-1.0	74.0*	1.7	13.2	/
Cc1ccc(NS(=O)(=O)c2ccc(NC(=O)C(C)Sc3ccc(Cl)cc3)cc2)c(C)c1 (centres undefined)	76.8*	/	27.5	15.0	-16.2	3.0
O=C(Nc1nnc(-c2ccncc2)o1)c1ccccc1F	-0.6	-0.4	-0.9	0.8	16.6	/
CCCCc1c(C)nn(-c2nnc3c4ccccc4n(CC)c3n2)c1C	51.1	4.9	76.0*	3.1	-33.7	1.1
COc1ccccc1-c1cnc2c(c1)C(=O)N([C@H](C)CO)C[C@@H](C)[C@H](CN(C)Cc1ccc(C(=O)O)cc1)O2	/	6.8	/	/	/	-4.4
CC1C(=O)C(C)C(c2cccc(Br)c2)NC1c1cccc(Br)c1 (centres undefined)	15.1	-2.3	59.5*	-1.0	2.0	4.1
CCOc1ccc(CCNC(=O)CN2C(=O)NC3(CCCCC3C)C2=O)cc1OCC (centres undefined)	11.8	6.9	0.3	-4.3	4.2	5.9
COc1ccc(-c2nc(N)nc(C)c2Oc2ccccc2Br)c(O)c1	82.6*	2.5	/	-8.2	-34.8	/
CC(=O)Nc1ccc(C(=O)OCC(=O)NCc2ccccc2)cc1	25.3	/	2.0	7.7	1.0	-0.6
Cc1cc(Br)c(Cl)cc1NC(=O)CN1C(=O)C2C3CC(c4ccccc4)C(C3)C2C1=O (centres undefined)	79.7*	/	7.0	9.1	4.5	-2.9
Cc1noc(C)c1NC(=O)N(C)C[C@H]1OCCCC[C@@H](C)Oc2ccc(NC(=O)c3ccncc3)cc2C(=O)N([C@@H](C)CO)C[C@H]1C	/	-0.2	/	/	/	/
O=C1C(Nc2ccccc2)=C/C(=N/S(=O)(=O)c2cccs2)c2ccccc21	112.5*	-9.4	96.6*	/	-5.6	/
O=C(N/N=C/c1ccc(O)cc1O)c1ccncc1	70.7	-0.1	-1.8	-3.0	5.0	6.5
O=C(Cc1ccc(Cl)cc1)NNC(=S)NC(=O)c1cccs1	12.8	/	81.9*	-12.7	-20.6	0.6
CN1/C(=C\C(=O)Nc2ccc(F)cc2)C(C)(C)c2ccccc21	33.5	/	7.4	-8.0	9.8	-3.3
CN(C)CCCN(C(=O)CCc1ccccc1)c1nc2c(F)cccc2s1	-6.0	-8.6	1.4	9.9	-3.9	/
C[C@@H]1CCCCO[C@@H](CN(C)CC2CC2)[C@H](C)CN([C@@H](C)CO)C(=O)c2cc(NS(=O)(=O)c3ccccc3)ccc2O1	/	-9.1	/	/	/	/
COc1ccc(C2c3ccc4ccccc4c3Oc3ncn(CCN4CCOCC4)c(=N)c32)cc1 (centres undefined)	10.5	-6.9	3.9	-20.0	-9.0	/
SMILES	CSC inhib	PglD inh	SKKanGAS inh	Rtt109 HAT inh	PfHsp90 set2	FN deposit inh
Cc1ccc(-n2c(SCC(=O)Nc3ccc4c5c(cccc35)CC4)nc(O)cc2=O)cc1	0.7	/	51.6*	-9.6	-12.0	6.2
COc1ccc(OC)c(Nc2c3ccccc3nc3ccccc23)c1	?	0.4	0.5	-4.8	12.2	7.2
Fc1ccccc1C1CC(c2ccco2)=Nc2ccccc2S1 (centres undefined)	34.0	/	6.5	83.2*	16.8	2.6
Cc1ccc(/C=N/Nc2nc3ccccc3[nH]2)s1	30.4	-5.2	6.7	/	-22.2	2.2
CCC(=O)N(C)C[C@H]1Oc2cc(-c3ccccc3F)ccc2S(=O)(=O)N([C@@H](C)CO)C[C@@H]1C	/	0.4	/	/	/	/
CCCC#Cc1cnc2c(c1)C(=O)N([C@@H](C)CO)C[C@H](C)[C@H](CN(C)C(=O)Nc1ccccc1F)O2	/	-1.6	/	/	/	/
CCC1CCCCN1S(=O)(=O)c1ccc(C(=O)Nc2nnc(-c3ccccc3Cl)o2)cc1 (centres undefined)	/	-0.4	109.8*	0.4	-44.7	/
CN(C)Cc1nc2ccccc2c(=O)n1Cc1nc(-c2cc3ccccc3o2)cs1	34.3	-2.4	74.0*	/	23.7	-1.7
CO[C@@H]1CN(C)C(=O)c2ccc(NC(C)=O)cc2OC[C@H](C)N(C(=O)C2CCC2)C[C@@H]1C	/	-1.0	/	/	/	7.5
CC(CCC(C)C(C)(C)C)[C@@H]1CC[C@H]2C3C[C@H](OS(O)(=S)=S)[C@H]4C[C@H](OS(O)(=S)=S)[C@@H](OS(O)(=S)=S)C[C@]4(C)[C@H]3CC[C@]12C (some centres undefined) (tested in a mixture with another compound)	98.4*	0.3	/	?	108.7*	/
COc1ccc(NC(=O)N(C)C[C@H]2OCCCC[C@@H](C)Oc3ccc(NC(=O)Nc4ccc(C(F)(F)F)cc4)cc3C(=O)N([C@@H](C)CO)C[C@H]2C)cc1	/	-0.1	/	/	/	/
O=C(Nc1nnc(-c2ccc(F)cc2)o1)c1cc(Cl)sc1Cl	/	/	104.7*	16.9	80.0*	-13.8
C=CC[C@@]1(C(=O)N2CCOCC2)N=C(c2ccc(OCCCO)cc2)O[C@@H]1c1ccccc1	/	9.1	/	/	/	/
CCOc1ccccc1NC(=O)c1c(NC(=O)CCC(=O)O)sc2c1CCCCC2	/	/	/	14.4	-6.1	32.6*
COc1ccc(C(C)NC(=S)NC2CCCC2)cc1OC (centres undefined)	-8.6	-8.3	-4.6	-3.4	-15.1	/
Cc1ccc2nc(N(CCCN(C)C)C(=O)c3ccc4c(c3)CCCC4)sc2c1	-5.8	3.1	8.5	63.2*	35.4	-3.2
Cc1ccc(-c2cc(C(=O)N/N=C/c3ccccc3O)n[nH]2)o1	78.7*	-2.4	25.7	12.5	-5.1	13.4
CCCC(=O)N(Cc1cc(=O)[nH]c2ccccc12)c1cccc(C)c1	-16.6	3.4	3.6	11.1	-1.2	0.7
COc1cc(OC)c(NC(=O)CN(C)S(=O)(=O)c2ccc(-c3ccc(=O)[nH]n3)s2)cc1Cl	-5.1	-2.3	7.0	51.9*	-13.4	20.2
CCOc1ccc(C(=O)Nc2nnc(C3=COCCO3)o2)cc1	14.6	-2.9	71.6*	0.2	/	8.3
COc1ccccc1CNC(=O)C[C@H]1CC[C@@H]2[C@H](COC[C@H](O)CN2Cc2cccc(-c3ccncc3)c2)O1	/	-2.1	/	/	/	-6.3
C/C=C/c1ccc(C2[C@@H]3CN(S(=O)(=O)c4cn(C)cn4)C[C@H]2N3)cc1 (some centres undefined)	/	/	/	/	/	-3.7
O=C(Nc1ccc(O)cc1)c1ccc(NC(=O)c2cccs2)cc1	84.5*	-5.2	-1.9	-0.6	-24.1	3.6
